ChEMBL document CHEMBL2331277, “Design, synthesis and pharmacological evaluation of omeprazole-like agents with anti-inflammatory activity” (2013)

What was measured:
Rattus norvegicus [1] = experiment: Antiinflammatory activity against carrageenan-induced paw edema in Sprague-Dawley rat assessed as paw volume at 30 mg/kg, po measured 120 mins post challenge by plethysmometer (reference value: 1.13 +/- 0.04 ml); format: functional
Rattus norvegicus [2] = experiment: Antiinflammatory activity against carrageenan-induced paw edema in Sprague-Dawley rat assessed as paw volume at 20 mg/kg, po measured 120 mins post challenge by plethysmometer (reference value: 1.13 +/- 0.04 ml); format: functional
Rattus norvegicus [3] = experiment: Antiinflammatory activity against carrageenan-induced paw edema in Sprague-Dawley rat assessed as paw volume at 10 mg/kg, po measured 60 mins post challenge by plethysmometer (reference value: 0.90 +/- 0.03 ml); format: functional
Rattus norvegicus [4] = experiment: Antiinflammatory activity against carrageenan-induced paw edema in Sprague-Dawley rat assessed as paw volume at 30 mg/kg, po measured 60 mins post challenge by plethysmometer (reference value: 0.90 +/- 0.03 ml); format: functional
Rattus norvegicus [5] = experiment: Antiinflammatory activity against carrageenan-induced paw edema in Sprague-Dawley rat assessed as inhibition of paw volume at 10 mg/kg, po measured 180 mins post challenge by plethysmometer; format: functional; settings: 3 h
Rattus norvegicus [6] = experiment: Antiinflammatory activity against carrageenan-induced paw edema in Sprague-Dawley rat assessed as inhibition of paw volume at 30 mg/kg, po measured 180 mins post challenge by plethysmometer; format: functional; settings: 3 h
Rattus norvegicus [7] = experiment: Antiinflammatory activity against carrageenan-induced paw edema in Sprague-Dawley rat assessed as paw volume at 20 mg/kg, po measured 60 mins post challenge by plethysmometer (reference value: 0.90 +/- 0.03 ml); format: functional
Rattus norvegicus [8] = experiment: Antiinflammatory activity against carrageenan-induced paw edema in Sprague-Dawley rat assessed as paw volume at 10 mg/kg, po measured 120 mins post challenge by plethysmometer (reference value: 1.13 +/- 0.04 ml); format: functional
Rattus norvegicus [9] = experiment: Antiinflammatory activity against carrageenan-induced paw edema in Sprague-Dawley rat assessed as inhibition of paw volume at 20 mg/kg, po measured 180 mins post challenge by plethysmometer; format: functional; settings: 3 h
Mus musculus [10] = experiment: Antiulcerogenic activity in ethanol-induced gastric ulcer Swiss albino mouse model assessed as lesion length at 3.6 mg/kg administered intragastrically for 3 days; format: functional, Stomach; settings: route intragastric
How it was run: (§1)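 Mice, n = 6 per group, given 3.6 or 7.2 mg/kg, omeprazole 3.6 mg/kg, or vehicle (0.25% w/v carboxymethyl cellulose) for 3 days. After a 24 h fast, 90% ethanol (10 ml/kg) was given intragastrically. Animals were killed 1 h later. Stomachs were opened along the greater curvature and lesion lengths measured under a microscope.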

Mus musculus [11] = experiment: Antiulcerogenic activity in ethanol-induced gastric ulcer Swiss albino mouse model assessed as inhibition of ulceration at 7.2 mg/kg administered intragastrically for 3 days relative to control; format: functional; settings: Stomach, po, 72 h, route intragastric; how it was run: as §1
Mus musculus [12] = experiment: Antiulcerogenic activity in ethanol-induced gastric ulcer Swiss albino mouse model assessed as lesion length at 7.2 mg/kg administered intragastrically for 3 days; format: functional, Stomach; settings: route intragastric; how it was run: as §1
Rattus norvegicus [13] = experiment: Antiulcerogenic activity in pylorus ligation-induced gastric ulcer Sprague-Dawley rat model assessed as volume of gastric juice at 3.6 mg/kg, po for 3 days (Rvb =5.96 +/-0.80 ml ); format: functional
Rattus norvegicus [14] = experiment: Antiulcerogenic activity in pylorus ligation-induced gastric ulcer Sprague-Dawley rat model assessed as stomach peptic activity measuring tyrosine release for 4 hrs at 7.2 mg/kg, po for 3 days (Rvb =5.70 +/-2.40 ug/ml ); format: functional
How it was run: (§2)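 Pylorus-ligated rat model as above (3-day oral dosing, 3.6 or 7.2 mg/kg, 5 h ligation). Gastric juice sample (0.1 ml) was incubated with 2.9 ml acid hemoglobin substrate (2.5 g/100 ml, pH 2.2) for 30 min at 37 °C. Reaction was stopped with ice-cold 0.6 M TCA and centrifuged. Liberated amino acids were read by Lowry, expressed as µg tyrosine/ml.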

Rattus norvegicus [15] = experiment: Antiulcerogenic activity in pylorus ligation-induced gastric ulcer Sprague-Dawley rat model assessed as pH of gastric juice at 7.2 mg/kg, po for 3 days (Rvb =2.60 +/-0.55 ); format: functional
Rattus norvegicus [16] = experiment: Antiulcerogenic activity in pylorus ligation-induced gastric ulcer Sprague-Dawley rat model assessed as stomach peptic activity measuring tyrosine release for 4 hrs at 3.6 mg/kg, po for 3 days (Rvb =5.70 +/-2.40 ug/ml ); format: functional; how it was run: as §2
Rattus norvegicus [17] = experiment: Antiulcerogenic activity in pylorus ligation-induced gastric ulcer Sprague-Dawley rat model assessed as stomach H+/K+-ATPase activity measuring Pi release per hour per mg protein at 7.2 mg/kg, po for 3 days (Rvb =11.44 +/-1.5 umol ); format: functional
Rattus norvegicus [18] = experiment: Antiulcerogenic activity in pylorus ligation-induced gastric ulcer Sprague-Dawley rat model assessed as pH of gastric juice at 3.6 mg/kg, po for 3 days (Rvb =2.60 +/-0.55 ); format: functional
Rattus norvegicus [19] = experiment: Antiulcerogenic activity in pylorus ligation-induced gastric ulcer Sprague-Dawley rat model assessed as stomach H+/K+-ATPase activity measuring Pi release per hour per mg protein at 3.6 mg/kg, po for 3 days (Rvb =11.44 +/-1.5 umol ); format: functional
Rattus norvegicus [20] = experiment: Antiulcerogenic activity in pylorus ligation-induced gastric ulcer Sprague-Dawley rat model assessed as volume of gastric juice at 7.2 mg/kg, po for 3 days (Rvb =5.96 +/-0.80 ml ); format: functional
Mus musculus [21] = experiment: Antiulcerogenic activity in ethanol-induced gastric ulcer Swiss albino mouse model assessed as inhibition of ulceration at 3.6 mg/kg administered intragastrically for 3 days relative to control; format: functional; settings: Stomach, po, 72 h, route intragastric; how it was run: as §1

Structure (SMILES) | Activity (Rattus norvegicus [1]) [mL] | Activity (Rattus norvegicus [2]) [mL] | Activity (Rattus norvegicus [3]) [mL] | Activity (Rattus norvegicus [4]) [mL] | inhibition in vivo at 10 mg/kg (Rattus norvegicus [5]) [%] | inhibition in vivo at 30 mg/kg (Rattus norvegicus [6]) [%] | Activity (Rattus norvegicus [7]) [mL] | Activity (Rattus norvegicus [8]) [mL] | inhibition in vivo at 20 mg/kg (Rattus norvegicus [9]) [%] | Activity (Mus musculus [10]) [mm] | inhibition in vivo at 7.2 mg/kg (Mus musculus [11]) [%] | Activity (Mus musculus [12]) [mm] | Activity (Rattus norvegicus [13]) [mL] | Activity (Rattus norvegicus [14]) [µg/mL] | pH (Rattus norvegicus [15]) | Activity (Rattus norvegicus [16]) [µg/mL] | Activity (Rattus norvegicus [17]) [µmol] | pH (Rattus norvegicus [18]) | Activity (Rattus norvegicus [19]) [µmol] | inhibition in vivo at 3.6 mg/kg (Mus musculus [21]) [%] | further results
COc1ccnc(CNc2ccc3[nH]c(C)nc3c2)c1C | 0.65 | 0.69 | 0.7 | 0.64 | 11 | 55 | 0.69 | 0.9 | 52 | – | – | – | – | – | – | – | – | – | – | – | –
O=C([O-])Cc1ccccc1Nc1c(Cl)cccc1Cl.[Na+] [DICLOFENAC SODIUM] | – | 0.35 | – | – | – | – | 0.38 | – | 73 | – | – | – | – | – | – | – | – | – | – | – | –
Cc1nc2cc(NCc3ccccn3)ccc2n1C[C@@H](O)[C@H]1O[C@H](O)[C@@H](O)[C@H]1O | 0.64 | 0.69 | 0.69 | 0.63 | 8 | 52 | 0.68 | 0.89 | 47 | 68 | 54 | 58 | 2.4 | 4.44 | 4.41 | 4.72 | 6.02 | 4.04 | 6.91 | 46 | Activity (Rattus norvegicus [20]): 2.3 mL
COc1ccc2[nH]c([S+]([O-])Cc3ncc(C)c(OC)c3C)nc2c1 (stereo not given) [OMEPRAZOLE] | – | – | – | – | – | – | – | – | – | 40 | – | – | 2.64 | – | – | 4.92 | – | 4.26 | 7.1 | 68.3 | –
COc1ccnc(CNc2ccc3c(c2)nc(C)n3C[C@@H](O)[C@H]2O[C@H](O)[C@@H](O)[C@H]2O)c1C | 0.64 | 0.68 | 0.68 | 0.63 | 22 | 58 | 0.68 | 0.88 | 53 | 53 | 66.6 | 42 | 2.31 | 4.34 | 4.31 | 4.62 | 6 | 4.1 | 6.78 | 57.9 | Activity (Rattus norvegicus [20]): 2.24 mL
COc1ccnc(CNc2ccc3c(c2)nc(C)n3C[C@@H](O)[C@H]2O[C@H](O)[C@@H](O)[C@H]2O)c1OC | 0.38 | 0.4 | 0.53 | 0.41 | 41 | 72 | 0.44 | 0.52 | 62 | 49 | 73 | 34 | 2.56 | 4.54 | 4.73 | 4.79 | 6.34 | 4.53 | 6.88 | 61 | Activity (Rattus norvegicus [20]): 2.39 mL
COc1c(C)cnc(CNc2ccc3[nH]c(C)nc3c2)c1C | 0.62 | 0.67 | 0.7 | 0.64 | 10 | 53 | 0.69 | 0.88 | 49 | – | – | – | – | – | – | – | – | – | – | – | –
COc1c(C)cnc(CNc2ccc3c(c2)nc(C)n3C[C@@H](O)[C@H]2O[C@H](O)[C@@H](O)[C@H]2O)c1C | 0.43 | 0.48 | 0.61 | 0.49 | 36 | 56 | 0.5 | 0.64 | 50 | 47 | 76.2 | 30 | 2.48 | 4.56 | 4.39 | 4.8 | 6.62 | 4.14 | 7.01 | 62.6 | Activity (Rattus norvegicus [20]): 2.38 mL
Cc1nc2cc(NCc3ccccn3)ccc2[nH]1 | 1.03 | 1.08 | 0.97 | 0.87 | 10 | 45 | 0.9 | 1.08 | 32 | – | – | – | – | – | – | – | – | – | – | – | –
